This is an account of results in ChEMBL document CHEMBL4680165, “β-Lactams with antiproliferative and antiapoptotic activity in breast and chemoresistant colon cancer cells” (Eur J Med Chem, 2020).

The subject of one data set is HT-29. Nature of the data set: Antiproliferative activity against human HT-29 cells assessed as reduction in cell viability after 72 hrs by alamar blue assay. The format is functional, cell-based. The settings on record: HT-29, 72 h. Summed up:
(§1)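 Cells seeded at 5 x 10^3/well (MCF-7) or 1 x 10^4/well (HT-29, HEK-293T) and treated after 24 h with serial dilutions (0.001-100 µM) in 1% v/v ethanol vehicle. Alamar Blue 10% v/v added at 72 h, then 3-5 h at 37 °C in the dark; fluorescence ex 530/em 590 nm. Viability relative to vehicle; IC50 from dose-response curves; mean of three experiments in triplicate.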
In general terms: Alamar Blue is a resazurin reagent that responds to reducing activity.

The test system of the next data set is MCF7. Put plainly: Antiproliferative activity against human MCF7 cells assessed as reduction in cell viability after 72 hrs by alamar blue assay. The format is functional, cell-based. To be noted: MCF7, 72 h. Summed up:
as §1

The test system of data set [1] is UDP-glucuronosyltransferases (UGTs). Nature of the data set: Metabolic stability in human liver microsomes assessed as UGT-mediated N-glucuronidation by measuring half life at 3 uM measured up to 45 mins by LC-MS/MS analysis. It counts as ADME. The settings on record: microsomes, 0.75 h, 3 µM. A digest of the protocol:
(§2)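 Pooled human liver microsomes (0.5 mg/mL protein final) with alamethicin (25 µg/mg) in 0.1 M phosphate pH 7.4, compound 3 µM final (0.25% DMSO), preincubated 37 °C. Reaction started with UDPGA (1 mM final). Sampled at 0, 5, 15, 30, 45 min into methanol, analysed by LC-MS/MS. Minus-UDPGA control run 45 min. Single incubations; t½ and CLint taken from the elimination rate constant.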
Background: Liver microsomes are a subcellular fraction often used to study metabolism.

The nature of data set [2]: Selectivity index, ratio of IC50 for human MCF7 cells to IC50 for human HT-29 cells assessed as reduction in cell viability after 72 hrs by alamar blue assay. The format is functional.
The test system of data set [3] is UDP-glucuronosyltransferases (UGTs). Nature of the data set: Metabolic stability in human liver microsomes assessed as UGT-mediated N-glucuronidation by measuring intrinsic clearance at 3 uM measured up to 45 mins by LC-MS/MS analysis. To be noted: microsomes, 0.75 h, 3 µM. The format is ADME. Summed up: as §2
For the next data set, the target named is Tubulin (Homo sapiens) (UniProt P68371+Q9H4B7+P0DPH7+P68366+Q13509+Q71U36+P04350+Q3ZCM7+P07437+P68363+Q9BQE3+Q6PEY2+Q13885+Q9BVA1+Q9BUF5). Put plainly: Binding affinity to tubulin in human MCF7 cells assessed as inhibition of tubulin-EBI adduct formation preincubated for 2 hrs followed by EBI addition and measured after 1.5 hrs by Western blotting analysis. The format is cell-based. To be noted: time 3.5 hrs. A digest of the protocol: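 MCF-7 cells (5 × 10^4/well) were incubated overnight, then given vehicle (0.1% v/v ethanol) or compound at 10 µM for 2 h. Selected wells then received EBI (100 µM) for 1.5 h. Cells were washed in ice-cold PBS, lysed in Laemmli buffer and run on SDS-PAGE. Blots were probed for β-tubulin and the β-tubulin–EBI adduct, with GAPDH as loading control. Three independent experiments.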
On the technique in general: In western blotting, separated proteins are transferred to a membrane and probed.

The next data set is filed under the species Bos taurus. Nature of the data set: Inhibition of bovine brain tubulin polymerization at 10 uM measured at 30 sec interval for 30 mins in presence of GTP by turbidimetry-based spectrophotometric method.

Active and inactive are the calls of the source. The rule behind the calls is not given here.

A word on the IC50: it is the concentration that gives 50% inhibition. On to `COc1ccc(/C=C\c2cc(OC)c(OC)c(OC)c2)cc1O` [COMBRETASTATIN A4], for which the IC50 was determined as 4160 nM with HT-29 and 4 nM in the data set with MCF7. For the same compound, the t1/2 in data set [1] came out at 2.71 min. The “Ratio IC50” value in data set [2] was 0.001. For the same compound, the CLH in data set [3] stood at 645 µL/min/mg. In addition, at Tubulin (Homo sapiens), the outcome was Active. Also, the inhibition entry in the data set filed under Bos taurus was “Active”.
